Experimental data from ChEMBL document CHEMBL3272182 (J Med Chem, 1976).
Positions of bridges follow the written chain, without caps; N, C: chain ends. Non-standard residues stand in square brackets, D forms with d. Residues, ends and D or L forms follow the SMILES beside them. Mpa = O=C(O)CCS

Key:
[1] = molecular target: T1, Oxytocin receptor (Rattus norvegicus) (UniProt P70536); test: Activity at oxytocin receptor in rat uterus in presence of Mg2+; format: tissue-based
T1 sequence (whole entry): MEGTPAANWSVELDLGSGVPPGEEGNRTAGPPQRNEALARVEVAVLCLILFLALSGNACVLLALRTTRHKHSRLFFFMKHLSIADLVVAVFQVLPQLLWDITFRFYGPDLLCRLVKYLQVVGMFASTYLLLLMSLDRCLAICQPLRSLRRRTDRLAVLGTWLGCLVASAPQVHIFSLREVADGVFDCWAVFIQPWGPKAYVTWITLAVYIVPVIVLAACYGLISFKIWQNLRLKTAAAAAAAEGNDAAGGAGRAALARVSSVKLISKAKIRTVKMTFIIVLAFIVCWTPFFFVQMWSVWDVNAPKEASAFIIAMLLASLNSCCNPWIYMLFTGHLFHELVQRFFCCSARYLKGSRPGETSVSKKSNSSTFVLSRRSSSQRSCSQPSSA

[2] = molecular target: T1, Oxytocin receptor (Rattus norvegicus); test: Activity at oxytocin receptor in rat uterus; format: tissue-based
[3] = species: Rattus norvegicus; test: Antidiuretic activity in rat; format: functional, Urine
[4] = species: Rattus norvegicus; test: Ratio of antidiuretic activity in rat to vasopressor activity in rat; design: species or system Urine
How it was run: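 Antidiuretic and vasopressor potencies were each expressed in units/mg from rat assays. The A/P value is the antidiuretic potency divided by the vasopressor potency.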

[5] = Retardation factor of the compound by silica gel thin-layer chromatography
[6] = species: Rattus norvegicus; test: Vasopressor activity in rat; format: organism-based; settings: in vivo

SMILES | Activity [1] | Activity [2] | Activity [3] | Ratio [4] | Rf [5] | Activity [6]
N=C(N)NCCC[C@@H](NC(=O)[C@@H]1CCCN1C(=O)[C@@H]1CSSCCC(=O)N[C@@H](Cc2ccc(O)cc2)C(=O)N[C@@H](Cc2ccccc2)C(=O)N[C@@H](CCC(N)=O)C(=O)N[C@@H](CC(N)=O)C(=O)N1)C(=O)NCC(N)=O (stereo in doubt; 4) | 66 U/mg | 47 U/mg | – | – | – | –
N=C(N)NCCC[C@H](NC(=O)[C@@H]1CCCN1C(=O)[C@@H]1CSSC[C@H](N)C(=O)N[C@@H](Cc2ccc(O)cc2)C(=O)N[C@@H](Cc2ccccc2)C(=O)N[C@@H](CCC(N)=O)C(=O)N[C@@H](CC(N)=O)C(=O)N1)C(=O)NCC(N)=O [VASOPRESSIN] | 25.5 U/mg | – | 323 U/mg | 1 | – | –
C[C@@H](O)[C@@H]1NC(=O)[C@H](Cc2ccccc2)NC(=O)[C@H](Cc2ccc(O)cc2)NC(=O)CCSSC[C@@H](C(=O)N2CCC[C@H]2C(=O)N[C@H](CCCNC(=N)N)C(=O)NCC(N)=O)NC(=O)[C@H](CC(N)=O)NC1=O | – | – | 793 U/mg | – | 0.24 | < 0.02 U/mg
CC(C)[C@@H]1NC(=O)[C@H](Cc2ccccc2)NC(=O)[C@H](Cc2ccc(O)cc2)NC(=O)CCSSC[C@@H](C(=O)N2CCC[C@H]2C(=O)N[C@H](CCCNC(=N)N)C(=O)NCC(N)=O)NC(=O)[C@H](CC(N)=O)NC1=O ([Mpa]YFVNCP[dR]G-NH2; disulfide 1-6) | – | – | 1230 U/mg | – | – | < 0.01 U/mg
NC(=O)CC[C@@H]1NC(=O)[C@H](Cc2ccccc2)NC(=O)[C@H](Cc2ccc(O)cc2)NC(=O)CCSSC[C@@H](C(=O)N2CCC[C@H]2C(=O)N[C@H](CCCN=C(N)N)C(=O)NCC(N)=O)NC(=O)[C@H](CC(N)=O)NC1=O (stereo in doubt; 4) [DESMOPRESSIN] | – | – | 1390 U/mg | 4 | 0.18 | 346 U/mg
N=C(N)NCCC[C@@H](NC(=O)[C@@H]1CCCN1C(=O)[C@@H]1CSSCCC(=O)N[C@@H](Cc2ccc(O)cc2)C(=O)N[C@@H](Cc2ccccc2)C(=O)N[C@@H](CCC(N)=O)C(=O)N[C@@H](CC(N)=O)C(=O)N1)C(=O)NCC(N)=O (stereo in doubt; 6) | 2.9 U/mg | – | – | – | – | –
NC(=O)CC[C@@H]1NC(=O)[C@H](Cc2ccccc2)NC(=O)[C@H](Cc2ccc(O)cc2)NC(=O)CCSSC[C@@H](C(=O)N2CCC[C@H]2C(=O)N[C@H](CCCN=C(N)N)C(=O)NCC(N)=O)NC(=O)[C@H](CC(N)=O)NC1=O (stereo in doubt; 6) [DESMOPRESSIN] | – | – | 870 U/mg | 80 | 0.21 | 0.39 U/mg
C[C@@H](O)[C@@H]1NC(=O)[C@H](Cc2ccccc2)NC(=O)[C@H](Cc2ccc(O)cc2)NC(=O)CCSSC[C@@H](C(=O)N2CCC[C@H]2C(=O)N[C@@H](CCCN=C(N)N)C(=O)NCC(N)=O)NC(=O)[C@H](CC(N)=O)NC1=O | – | – | 758 U/mg | – | – | 30 U/mg
NC(=O)CC[C@@H]1NC(=O)[C@H](Cc2ccccc2)NC(=O)[C@H](Cc2ccc(O)cc2)NC(=O)[C@@H](N)CSSC[C@@H](C(=O)N2CCC[C@H]2C(=O)N[C@H](CCCN=C(N)N)C(=O)NCC(N)=O)NC(=O)[C@H](CC(N)=O)NC1=O | 1.02 U/mg | 0.4 U/mg | 114 U/mg | 30 | 0.1 | 1.1 U/mg
